Data taken from ChEMBL document CHEMBL4342467, “Discovery of a Novel Dual-Target Inhibitor of ERK1 and ERK5 That Induces Regulated Cell Death to Overcome Compensatory Mechanism in Specific Tumor Types” (J Med Chem, 2020).
Active and inactive are the calls of the source. The rule behind the calls is not given here.

Columns and labels:
[1] = target: T1, Mitogen-activated protein kinase; ERK1/ERK2 (Homo sapiens) (UniProt P27361+P28482); assay: Inhibition of ERK1/2 phosphorylation in human MKN74 cells harboring ERK1/2 siRNA at 0.5 uM by immunofluorescence assay; assay type: cell-based
Outline: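 MKN-74 cells transfected with ERK1/2-specific or negative-control siRNA for the indicated times, then given 0.5 μM. p-ERK1/2 and p-ERK5 puncta detected by immunocytochemistry.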

[2] = target: T1, Mitogen-activated protein kinase; ERK1/ERK2 (Homo sapiens); assay: Inhibition of ERK1/2 in human MKN74 cells assessed as reduction in RSK phosphorylation at T359/S363 residue at 0.5 uM measured up to 24 hrs by Western blot analysis; assay type: cell-based
[3] = target: Mitogen-activated protein kinase 7 (Homo sapiens) (UniProt Q13164); assay: Inhibition of ERK5 in human MKN74 cells harboring ERK1/2 siRNA assessed as reduction in ERK5 phosphorylation at 0.5 uM by Western blot analysis; assay type: cell-based
Outline: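 MKN-74 cells were transfected with ERK1/2-specific siRNA or negative-control siRNA, then exposed to compound. ERK1/2, p-ERK1/2, ERK5 and p-ERK5 were read by immunoblotting, with GAPDH as loading control.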

[4] = Effect on Ras/Raf/MEK/ERK signaling in human MKN74 cells assessed as change in p38 expression at 0.5 uM measured up to 24 hrs by Western blot analysis; assay type: cell-based
Outline: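 MKN-74 cells exposed to 0.5 μM for 0, 6, 12 and 24 h. Ras, Raf, p-MEK1/2, MEK1/2, p-JNK, JNK, p-p38 and p38 immunoblotted, with GAPDH as loading control.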

MKN-74 = assay: Induction of autophagy in human MKN74 cells harboring ATG5 siRNA assessed as increase in LC3-2 expression at 0.5 uM by Western blot analysis; assay type: functional, cell-based
Outline: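 MKN-74 cells transfected with ATG5 or negative-control siRNA for the indicated times, then 0.5 μM. ATG5, LC3 and p62 immunoblotted, with GAPDH loading control.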

[5] = Half life in Sprague-Dawley rat at 1 mg/kg, iv by LC-MS analysis; assay type: ADME, organism-based; details: in vivo
Outline: (§1)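 Rats, two groups of 3; single i.v. dose 1 mg/kg or oral dose 10 mg/kg. Plasma concentration-time profiles used to derive T1/2, Tmax, Cmax, AUC0-t, AUC0-∞ and oral bioavailability. Data from triplicate testing, ± standard deviation.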

[6] = Cmax in Sprague-Dawley rat at 1 mg/kg, iv by LC-MS analysis; assay type: ADME, organism-based; design: dose 1 mg/kg, route intravenous; details: in vivo; outline: as §1

T1 sequence (P27361 whole entry, looked up): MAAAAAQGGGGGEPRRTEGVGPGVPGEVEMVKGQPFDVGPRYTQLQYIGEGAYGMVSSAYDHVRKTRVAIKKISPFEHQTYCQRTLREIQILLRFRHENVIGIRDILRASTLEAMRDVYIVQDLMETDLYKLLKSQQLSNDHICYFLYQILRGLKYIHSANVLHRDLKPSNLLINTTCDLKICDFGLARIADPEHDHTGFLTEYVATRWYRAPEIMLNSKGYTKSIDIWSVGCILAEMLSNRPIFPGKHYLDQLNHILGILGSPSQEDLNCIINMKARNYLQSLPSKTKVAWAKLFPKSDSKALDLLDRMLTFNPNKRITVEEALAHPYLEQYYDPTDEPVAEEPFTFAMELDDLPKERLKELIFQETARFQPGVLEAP
T1 sequence (P28482 whole entry, looked up): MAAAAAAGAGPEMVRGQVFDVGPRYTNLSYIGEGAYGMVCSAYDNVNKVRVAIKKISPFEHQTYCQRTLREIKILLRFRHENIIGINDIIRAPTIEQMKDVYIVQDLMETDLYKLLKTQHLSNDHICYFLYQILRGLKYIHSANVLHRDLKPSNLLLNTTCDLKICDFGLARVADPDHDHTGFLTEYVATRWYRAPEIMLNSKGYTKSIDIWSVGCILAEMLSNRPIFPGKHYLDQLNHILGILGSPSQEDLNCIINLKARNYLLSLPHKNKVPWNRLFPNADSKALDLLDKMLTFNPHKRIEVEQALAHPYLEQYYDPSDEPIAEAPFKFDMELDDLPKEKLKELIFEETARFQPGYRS
Mitogen-activated protein kinase 7 (Homo sapiens), sequence (Q13164 2-816 limits assumed): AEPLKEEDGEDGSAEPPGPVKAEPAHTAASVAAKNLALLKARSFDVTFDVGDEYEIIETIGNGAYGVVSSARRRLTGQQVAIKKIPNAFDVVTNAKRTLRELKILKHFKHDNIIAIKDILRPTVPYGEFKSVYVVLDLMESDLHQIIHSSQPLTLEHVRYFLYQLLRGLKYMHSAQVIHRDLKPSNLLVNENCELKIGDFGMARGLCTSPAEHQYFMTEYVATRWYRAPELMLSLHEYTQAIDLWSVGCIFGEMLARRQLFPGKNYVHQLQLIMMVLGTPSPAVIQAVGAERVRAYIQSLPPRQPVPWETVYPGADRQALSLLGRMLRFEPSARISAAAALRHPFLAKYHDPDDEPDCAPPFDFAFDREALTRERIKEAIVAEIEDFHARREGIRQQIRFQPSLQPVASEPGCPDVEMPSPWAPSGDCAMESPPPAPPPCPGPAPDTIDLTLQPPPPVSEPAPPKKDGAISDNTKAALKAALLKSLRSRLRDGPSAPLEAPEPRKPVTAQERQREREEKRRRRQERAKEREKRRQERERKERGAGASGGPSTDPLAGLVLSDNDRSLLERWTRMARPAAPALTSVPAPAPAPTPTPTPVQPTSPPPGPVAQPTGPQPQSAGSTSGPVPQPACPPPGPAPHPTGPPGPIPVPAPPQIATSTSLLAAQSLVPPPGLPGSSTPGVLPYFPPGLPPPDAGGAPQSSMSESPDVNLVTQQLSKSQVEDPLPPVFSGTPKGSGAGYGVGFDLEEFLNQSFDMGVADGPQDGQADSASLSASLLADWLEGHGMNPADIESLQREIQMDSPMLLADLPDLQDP

Compound: NC(=O)c1c(NC(=O)c2ccccc2Cl)sc2c1CCN(C(=S)Nc1ccccc1Cl)C2
- inhibition [1]: Active
- inhibition [2]: inactive
- inhibition [3]: Active
- Activity [4]: inactive
- Activity (MKN-74): inactive
- half-life [5]: 57 min
- Cmax [6]: 1890 ng/mL
